Columns and labels:
[1] = system: PBMC; test: (§1) Cytotoxicity against human PBMC; format: cell-based; conditions: pbmc
[2] = system: Human immunodeficiency virus 1; test: Antiviral activity against HIV1; format: functional, organism-based
Summary of the method: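 Antiviral assay run in primary human lymphocytes.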

[3] = system: CCRF-CEM; test: Cytotoxicity against human CEM cell; format: functional
[4] = system: HepG2; test: Cytotoxicity against human HepG2 cells; format: functional
[5] = system: Vero; test: (§2) Cytotoxicity against african green monkey Vero cells; format: cell-based; conditions: chlorocebus sabaeus, vero
[6] = system: Hepatitis B virus; test: Antiviral activity against Hepatitis B virus; format: functional, organism-based
Summary of the method: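 Anti-HBV activity measured in HepG2 cells.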

[7] = as §1; format: cell-based; conditions: PBMC (peripheral blood mononuclear cells)
[8] = as §2; format: cell-based; conditions: chlorocebus sabaeus, Vero cells

Compound	CC50 [1] [µM]	EC50 [2] [µM]	EC90 [2] [µM]	CC50 [3] [µM]	CC50 [4] [µM]	CC50 [5] [µM]	EC50 [6] [µM]	EC90 [6] [µM]	CC50 [7] [µM]	CC50 [8] [µM]
CCCCCCCCCCCCCC(=O)Nc1nc(N)nc2c1ncn2[C@H]1CO[C@@H](CO)O1	> 100	6.5	27	4.6	56	7.7	> 10	> 10		
CC(=O)Nc1nc(N)nc2c1ncn2[C@H]1CO[C@@H](CO)O1	> 100	0.56	12	> 100	> 100	> 100	> 10	> 10		
CCCC(=O)Nc1nc(N)nc2c1ncn2[C@H]1CO[C@@H](CO)O1	> 100	9.2	38	> 100	> 100	> 100	> 10	> 10		
CCCCCC(=O)Nc1nc(N)nc2c1ncn2[C@H]1CO[C@@H](CO)O1	> 100	34	> 100	> 100	> 100	> 100	> 10	> 10		
CCCCCCCC(=O)Nc1nc(N)nc2c1ncn2[C@H]1CO[C@@H](CO)O1	> 100	21	56	> 100	> 100	> 100	> 10	> 10		
CCCCCCCCCC(=O)Nc1nc(N)nc2c1ncn2[C@H]1CO[C@@H](CO)O1	> 100	26	65	65	> 100	> 100	> 10	> 10		
CCCCCCCCCCCC(=O)Nc1nc(N)nc2c1ncn2[C@H]1CO[C@@H](CO)O1	60	3.6	18	13	> 100	53	> 10	> 10		
CCCCCCCCCCCCCCCC(=O)Nc1nc(N)nc2c1ncn2[C@H]1CO[C@@H](CO)O1	> 100	1.2	6	> 100	> 100	90	> 10	> 10		
CCCCCCCC/C=C\CCCCCCCC(=O)Nc1nc(N)nc2c1ncn2[C@H]1CO[C@@H](CO)O1		3.5	13	13	11		> 10	> 10	76	19
Nc1nc(N)c2ncn([C@H]3CO[C@@H](CO)O3)c2n1 [AMDOXOVIR]	> 100	0.45	7.6	> 100	> 100	> 100	12	> 100		
Cc1cn([C@H]2C[C@H](N=[N+]=[N-])[C@@H](CO)O2)c(=O)[nH]c1=O [ZIDOVUDINE]		0.0037	0.047	14	> 100	56	> 10	> 10	> 100	
